A value given as a limit tells only on which side of the number the result lay.

For orientation: inhibition means the drop in the measured response relative to a control, in per cent. What is called IC50 is the concentration that gives 50% inhibition.

A short description of assay [1]: Antiinflammatory activity in human neutrophils assessed as inhibition of fMLP/CB-induced elastase release at 10 uM incubated for 5 mins prior to fMLP/CB challenge. Conditions: Neutrophil. It is filed as functional. In outline:
(§1)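 Donor neutrophils (healthy adults, 20−30 y), purified by dextran sedimentation, Ficoll Hypaque and hypotonic lysis, kept in Ca2+-free HBSS pH 7.4 at 4 °C. Cells at 6 × 10^5/mL with MeO-Suc-Ala-Ala-Pro-Val-p-nitroanilide 100 μM as elastase substrate, equilibrated 37 °C 2 min before compound addition. Mean ± SEM, n = 3 or 4.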

Assay [2] is described as follows: Antiinflammatory activity in human neutrophils assessed as inhibition of fMLP/CB-induced elastase release incubated for 5 mins prior to fMLP/CB challenge. Type of assay: functional, cell-based. Conditions: Neutrophil. In outline:
as §1

A short description of assay [3]: Antiinflammatory activity in human neutrophils assessed as inhibition of fMLP/CB-induced superoxide anion generation at 10 uM incubated for 5 mins prior to fMLP/CB challenge. It is filed as functional. To be noted: Neutrophil. In outline:
(§2)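 Neutrophils from healthy adult donors (20−30 y), enriched by dextran sedimentation, Ficoll Hypaque centrifugation and hypotonic lysis, held in Ca2+-free HBSS pH 7.4 at 4 °C. Cells (6 × 10^5/mL) with ferricytochrome c 0.5 mg/mL and Ca2+ 1 mM, 37 °C 2 min, DMSO control. CB 1 μg/mL 3 min, then fMLP 100 nM 10 min. O2•− read as SOD-inhibitable cytochrome c reduction. Mean ± SEM, n = 3 or 4.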

A short description of assay [4]: Antiinflammatory activity in human neutrophils assessed as inhibition of fMLP/CB-induced superoxide anion generation incubated for 5 mins prior to fMLP/CB challenge. Type of assay: functional, cell-based. Conditions: Neutrophil. In short, it runs like this: as §2
Another assay concerns T47D. The assay is described as follows: Cytotoxicity against human T47D cells after 3 hrs by Alamar Blue assay. It is filed as functional. To be noted: read-out: ED50 (the source's name). In general terms: Resazurin is reduced to fluorescent resorufin, in cell work by metabolically active cells.
For a further assay, the system named is MOLT-4. The assay can be described thus: Cytotoxicity against human MOLT4 cells after 6 hrs by Alamar Blue assay. Type of assay: functional. Conditions: MOLT-4, 6 h, read-out: ED50 (the source's name).
The next assay has as its system K562. The assay can be described thus: Cytotoxicity against human K562 cells after 6 hrs by Alamar Blue assay. Type of assay: functional. Conditions: K562, 6 h, read-out: ED50 (the source's name).

Turning to `C=C1[C@H]2[C@@H]([C@@H](C(C)C)[C@H](O)[C@@H]1OC(C)=O)[C@H]1O[C@@H]2C[C@](C)(O)[C@@H](OC(C)=O)CC[C@@]1(C)OC(=O)CCC`, the inhibition at 10 µM in assay [1] turned out to be 16.8%; in assay [3] it was 2.92%. In addition, the IC50 in assay [2] and in assay [4] was over 10 µM in each case.

Regarding `C=C1[C@H]2[C@@H]([C@@H](C(C)C)[C@H](OC(C)=O)[C@@H]1O)[C@H]1O[C@@H]2C[C@](C)(O)[C@@H](O)CC[C@@]1(C)OC(=O)CCC`, the values for the inhibition at 10 µM in assay [1] and in assay [3] were 7.35% and 1.17%, respectively. The concentration for half-maximal inhibition (IC50) in assay [2] and in assay [4] was over 10 µM throughout.

`CC(=O)O[C@H]1C[C@H](C(C)C)[C@@H]2[C@@H]([C@H]3C[C@](C)(O)[C@@H](O)CC[C@@](C)(OC(C)=O)[C@@H]2O3)[C@]1(O)CCl`: the inhibition at 10 µM worked out at 9.18% in assay [1] and 3.37% in assay [3]. Besides, the IC50 in assay [2] and in assay [4] was over 10 µM throughout.

As for `O=c1[nH]cc(F)c(=O)[nH]1` [FLUOROURACIL], the EC50 with T47D stood at 50.2 µM; in the assay with MOLT-4 it was 15.1 µM; with K562, 16.2 µM.

As to `CC(=O)O[C@H]1C[C@H](C(C)C)[C@@H]2[C@@H]([C@H]3C[C@](C)(O)[C@@H](OC(C)=O)CC[C@@](C)(OC(C)=O)[C@@H]2O3)[C@]1(O)CCl`, the inhibition at 10 µM in assay [1] was -1.19%; in assay [3] it was 8.92%. Besides, the IC50 in assay [2] and in assay [4] was over 10 µM each time.

Take `C=C1C[C@H]2O[C@H]([C@H]3[C@@H]2C(=C)[C@@H](O)C[C@@H]3C(C)C)[C@](C)(OC(C)=O)CC[C@@H]1O`: the inhibition at 10 µM came to 0.62% in assay [1] and 3.2% in assay [3]. In addition, the IC50 in assay [2] and in assay [4] was over 10 µM each time.

As for `C=C1[C@H]2[C@@H]([C@H](C(C)C)[C@H](OC(C)=O)[C@@H]1O)[C@H]1O[C@@H]2C[C@](C)(O)[C@@H](OC(C)=O)CC[C@@]1(C)OC(=O)CCC`, the inhibition at 10 µM in assay [1] worked out at 6.47%; in assay [3] it was 10.5%. For the same compound, the IC50 in assay [2] and in assay [4] was over 10 µM each time.

For `CC(=O)O[C@H]1[C@H](C(C)C)[C@@H]2[C@@H]([C@H]3C[C@](C)(O)[C@@H](OC(C)=O)CC[C@@](C)(OC(C)=O)[C@@H]2O3)[C@](O)(CCl)[C@H]1OC(C)=O`, the inhibition at 10 µM came out at 6.42% in assay [1] and 9.36% in assay [3]. For the same compound, the IC50 in assay [2] and in assay [4] was over 10 µM throughout.

Regarding `C=C1[C@H]2[C@H]([C@H]3O[C@@H]2C[C@](C)(O)[C@@H](OC(C)=O)CC[C@@]3(C)OC(C)=O)[C@H](C(C)C)C[C@@H]1O`, the inhibition at 10 µM in assay [1] worked out at 7.33%; in assay [3] it was 14.7%. In addition, the IC50 in assay [2] and in assay [4] was over 10 µM each time.

`CC(=O)O[C@H]1[C@H](C(C)C)[C@@H]2[C@@H]([C@H]3C[C@](C)(O)[C@H](O)CC[C@@](C)(OC(C)=O)[C@@H]2O3)[C@](O)(CCl)[C@H]1OC(C)=O`: the values for the inhibition at 10 µM in assay [1] and in assay [3] were 7.3% and 5.02%, respectively. For the same compound, the IC50 in assay [2] and in assay [4] was over 10 µM in each case.

In the case of `C=C1[C@H]2[C@@H]([C@@H](C(C)C)C[C@@H]1O)[C@H]1O[C@@H]2C[C@](C)(O)[C@@H](OC(=O)Cc2ccccc2)CC[C@@]1(C)OC(=O)CCC`, the inhibition at 10 µM is 89.2% in assay [1] and 81.6% in assay [3]. In addition, the values for the IC50 in assay [2] and in assay [4] were 2.92 µM and 3.13 µM, respectively. Further, the EC50 is 8.58 µM with T47D, 4.35 µM in the assay with MOLT-4 and 7.97 µM in the assay on K562.

For the compound `C=C1[C@H]2[C@@H]([C@@H](C(C)C)C[C@@H]1O)[C@H]1O[C@@H]2C[C@](C)(O)[C@@H](O)CC[C@@]1(C)OC(C)=O`, the inhibition at 10 µM in assay [1] stood at 11.6%; in assay [3] it was 7.14%. Also, the half-maximal inhibitory concentration (IC50) in assay [2] and in assay [4] was over 10 µM in each case.

The values above are taken from ChEMBL document CHEMBL2424517, “Eunicellin-based diterpenoids from the Formosan soft coral Klyxum molle with inhibitory activity on superoxide generation and elastase release by neutrophils” (J Nat Prod, 2013).
